Screening results (PubChem BioAssay)
Hits are enriched below; roughly 3.7% of the tested compounds scored in any of these assays.
hERG rescue: hERG (human) protection from proarrhythmic block; activation (rescue from dofetilide block), less the hit threshold, % at 10 µM; CHO-hERG, FluxOR thallium flux, dofetilide IC70 present; AID 1511; 0.51% of 310,000 active;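 active means activation above the mean of controls blocked by dofetilide plus 5 SD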;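 further: thallium influx through hERG after potassium depolarization seen as dye fluorescence rise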
KCNK9 block: blocks the human KCNK9 two-pore domain potassium channel. Q9NPC2. HEK293 KCNK9, FluxOR thallium flux fluorescence; stronger effect = lower value. B-score at 10 µM. 1.2% of 310,000 active. AID 488922;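 active means ratio B-score over 3 SD below the library mean, with starting fluorescence within 5 SD of its mean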;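 further: negative B-score means less thallium flux so channel inhibition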
KCNK3 block: human KCNK3 channel inhibition, primary screen | O14649 | 0.84% of 340,000 active | AID 602410 | B-score at 10 µM | CHO-KCNK3 thallium flux, FluxOR fluorescence; stronger effect = lower value;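 active means B-score under library mean minus 4 SD, starting fluorescence ratio at most library mean plus 5 SD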;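 further: more negative B-score means stronger inhibition of thallium flux through KCNK3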
KCNQ1 block: blocks the human KCNQ1 potassium channel | AID 2642 | 1.3% of 310,000 active | B-score at 10 µM | CHO-K1 KCNQ1, FluxOR thallium flux fluorescence; stronger effect = higher value;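 active means compounds whose thallium flux B-score, printed positive for inhibition, exceeds three library SD while starting fluorescence stays within three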;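 further: channel opened by potassium depolarization with thallium stimulus after 20 min compound exposure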
KCNQ1 pot: potentiators or activators of human KCNQ1 potassium channel; P51787; CHO-K1 KCNQ1, thallium flux FluxOR fluorescence; stronger effect = higher value; B-score at 10 µM; 0.35% of 310,000 active;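 active means fluorescence ratio B-score, a plate-corrected score, at least three library SD, with initial intensity B-score within 5 SD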
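System: CHO-K1 cells stably expressing KCNQ1 / Medium: assay buffer for compound exposure, DMSO matched across wells / Reagent: thallium- and potassium-containing depolarizing buffer / Compound: one concentration, matched DMSO / Incubation: 20 min compound pretreatment at room temperature / Measured by: kinetic FluxOR fluorescence, 10 s baseline plus 110 s post-stimulus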
Kir21 block: blocks the mouse Kir2.1 inward-rectifier potassium channel | P35561 | HEK293-Kir2.1, FluxOR thallium flux fluorescence; stronger effect = lower value | B-score at 10 µM | 0.85% of 310,000 active | AID 1672;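 active means fluorescence ratio B-score at or below minus 3 SD of library scores, with starting-brightness B-score within 2 SD, cut at about -4.2 in these data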;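 further: channel flux triggered by added potassium and thallium sulfate stimulus; B-score of peak minus minimum fluorescence over baseline after thallium stimulus; more negative B-score means stronger Kir2.1 block with less thallium influx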
KCNK9 inh conf: human KCNK9 inhibitor confirmation. shares compounds with KCNK9 block. HEK293 KCNK9 cells, FluxOR thallium flux fluorescence. inhibition, % at 10 µM. 43% of 4,900 active. AID 492992;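 active means thallium signal inhibited by more than 5 SD of the compound-free buffer control wells, on both duplicate plates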;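 further: 0% = assay buffer control wells without compound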
Kir2-1 spec: tests whether KCNK9 modulators also affect mouse Kir2.1; 4% of 4,900 active; Kir2.1 cells, FluxOR thallium flux fluorescence; shares compounds with KCNK9 block; inhibition, % at 10 µM;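 active means thallium signal drop more than 5 SD beyond the mean of the no-compound control wells, seen in both duplicate plates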;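 further: signal is fluorescence rise after thallium addition divided by baseline fluorescence; plate controls were assay buffer only for no effect and full block by chlorpromazine control for full effect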
KCNK9 uninduced: non-induced cell nonspecific activity of KCNK9 modulators; shares compounds with KCNK9 block; non-induced KCNK9-HEK293, FluxOR thallium flux; AID 492997; 40% of 4,900 active; inhibition, % at 10 µM;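 active means thallium signal drop beyond 5 SD of the untreated control mean, on both duplicate plates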;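 further: plate controls were buffer only IC0 wells for no effect and SID17386958 at its maximal inhibitory level for full effect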
* hit, by the source's call; i = inactive; nt = no result given.

SMILES	hERG rescue	KCNK9 block	KCNK3 block	KCNQ1 block	KCNQ1 pot	Kir21 block	KCNK9 inh conf	Kir2-1 spec	KCNK9 uninduced
c1cnc(SCCOc2cccc3ccccc23)nc1	-3	-9.9*	i	i	i	0.17	48%*	i	38%*
CC(C)(C)CC(=O)Nc1ccccc1N1CCN(c2ccccc2)CC1	-8	i	i	i	i	1.4	nt	nt	nt
Cc1ccccc1S(=O)(=O)Cc1ccc(C(=O)NC2CCCCC2)o1	-7	i	i	i	i	0.36	nt	nt	nt
CCOc1ccc(-c2nnc3ccc(SCC(=O)Nc4nc5ccc(C)cc5s4)nn23)cc1	-12	-11*	i	i	i	-0.33	70%*	i	i
Fc1cc(F)cc(NC(=S)N2CCC(c3ccccc3)C2)c1 (stereo not given)	-11	i	i	i	i	1.1	nt	nt	nt
CC(=O)c1ccc(OCc2ccc(Oc3c(Cl)cccc3[N+](=O)[O-])cc2)cc1	-22	i	i	i	i	-1.4	nt	nt	nt
CC(C)Cc1nc2n[nH]c(N)c2c2c1CCCC2	2	i	i	i	i	0.06	nt	nt	nt
CCOc1ccc(CCNC(=O)CS(=O)Cc2nc(-c3ccc(OC)cc3)oc2C)cc1OCC (stereo not given)	-8	i	i	i	i	1.1	nt	nt	nt
CCOCCOC(=O)Cn1cnc2scc(-c3ccc(C)cc3)c2c1=O	-5	i	i	i	i	1.5	i	i	i
CC(C)c1ccc(OCC(=O)N2CCc3ccccc3C2)cc1	-4	i	i	i	i	2.4	i	i	i
O=C(O)CCc1ccc(-c2ccccc2)n1-c1cccc(C(=O)O)c1	-3	i	i	i	i	-0.34	nt	nt	nt
Cc1cc(N2CCCCC2)n2ncc(-c3ccc(Cl)cc3)c2n1	-12	-11*	i	i	i	0.6	54%*	i	36%*
Cc1cc(C)cc(CC2CC(=O)N(c3cc(C)ccc3C)C2=O)c1 (stereo not given)	-3	i	i	i	i	-1.9	i	i	i
O=C1NC2(CCCCCC2)C(=O)N1Cc1c(F)cccc1Cl	-6	i	i	i	i	0.15	nt	nt	nt
O=C(Cn1c2c(c(-c3ccccc3)cc1=O)CCCC2)N1CCCCCC1	-18	i	i	i	i	0.36	i	i	32%*
COc1ccc(NC(=O)C2CCCN2S(=O)(=O)c2cccs2)c([N+](=O)[O-])c1 (stereo not given)	-18	i	i	i	i	1.2	nt	nt	nt
O=C(CCCc1ccccc1)NCCCc1ccccc1	0	i	i	i	i	0.07	i	i	i
CCN1CCN(c2nc3c(C)cccn3c(=O)c2C=C(C#N)C#N)CC1	-5	i	i	i	i	0.5	nt	nt	nt
COc1ccc(-n2nc(C(=O)NCC(=O)N3CCN(c4ccccn4)CC3)c3ccccc3c2=O)cc1Cl	-5	i	i	i	i	-0.73	nt	nt	nt
O=C(c1ccc(F)c(S(=O)(=O)N2CCOCC2)c1)N1CCc2ccccc21	-6	i	i	i	i	1.9	i	i	i
CCCCN(C(=O)c1nn(C)c(=O)c2ccccc12)c1c(N)n(CC(C)C)c(=O)[nH]c1=O	nt	nt	i	nt	nt	nt	nt	nt	nt
CCC(C(=O)N(C(C)C)C(C)C)c1ccccc1 (stereo not given)	nt	nt	i	nt	nt	nt	nt	nt	nt
CCOC(=O)c1ncn2c1[C@@H]1CCNC1C(=O)c1cc(OC)ccc1-2 (stereo not given in full)	nt	nt	i	nt	nt	nt	nt	nt	nt
CSCCC(NC(=O)c1ccccc1Br)C(=O)NNC(=O)c1ccco1 (stereo not given)	nt	nt	i	nt	nt	nt	nt	nt	nt
CCOc1ccc(CCNC(=O)CSCc2ccc(C)cc2)cc1OCC	-4	i	i	i	i	-6*	i	i	i
SMILES	hERG rescue	KCNK9 block	KCNK3 block	KCNQ1 block	KCNQ1 pot	Kir21 block	KCNK9 inh conf	Kir2-1 spec	KCNK9 uninduced
CN(c1ccc(OCc2nnc(-c3ccccc3)o2)cc1)S(=O)(=O)c1ccccc1	-7	i	i	i	i	0.82	nt	nt	nt
Cc1nonc1OCC(C)(COc1nonc1C)NC(=O)c1ccc(Cl)cc1	-10	-9.1*	i	i	i	0.01	46%*	i	36%*
CCCN(CCC)C(=O)CC(c1ccccc1)c1ccco1 (stereo not given)	-7	i	i	i	i	-3.2	nt	nt	nt
COc1ccc(Oc2ncc(CN3CCN(c4ccccc4)CC3)s2)cc1	-3	i	i	i	i	1.1	i	i	i
CCCCNC(=O)c1onc(CSc2ccc(C(C)C)cc2)c1C(=O)O	-13	i	i	i	i	0.2	i	i	i
Cc1noc(C)c1C(=O)Nc1cc(S(=O)(=O)N2CCCCC2)ccc1N(C)C	nt	nt	i	nt	nt	nt	nt	nt	nt
Cc1cc(C)c(S(=O)(=O)c2ccc(C(C)(C)C)cc2)c(Cl)n1	-1	i	i	i	i	0.87	i	i	i
C=CC[n+]1c(-c2ccc(Cl)cc2Cl)csc1Nc1c(C)n(C)n(-c2ccccc2)c1=O	-20	i	i	i	i	-0.54	i	i	i
CC(=O)Nn1cnc2c(c1=O)C1(CCCC1)Cc1ccccc1-2	nt	nt	i	nt	nt	nt	nt	nt	nt
COc1ccc(S(=O)(=O)N2CCC3(CC2)CC(=O)c2ccccc2O3)cc1C	-7	i	i	i	i	-0.01	nt	nt	nt
CNC(=O)CSc1nc2cccnc2n1-c1ccc(F)cc1	-2	i	i	i	i	0.27	nt	nt	nt
O=C(COc1ccccc1[N+](=O)[O-])NCCCN1CCCC1=O	nt	nt	i	nt	nt	nt	nt	nt	nt
CCOc1ccc2c(c1)-c1c(ssc1=S)C(C)(C)N2C(=O)CSC1=NCCS1	-17	-13*	i	i	i	1.4	70%*	i	34%*
Cc1c(C(=O)CN2CCN(c3ccccc3)CC2)c2ccccc2n1C	-6	i	i	i	i	0.56	i	i	i
O=C(CSCC(=O)N1CCN(c2ccccc2)CC1)Nc1nc(-c2ccc(Cl)s2)cs1	-8	i	i	i	i	0.64	nt	nt	nt
